Experimental data published in ChEMBL document CHEMBL1134845, “Syntheses and biological activities of a novel group of steroidal derived inhibitors for human Cdc25A protein phosphatase” (J Med Chem, 2001).

Tests used:
HT-29 [1] = assay: Inhibition of colon cancer in HT-29 cancer cell lines; type: functional; conditions: Homo sapiens
Summary of the method: (§1)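 Soft agar clonogenic assay of anchorage-independent growth, using HT-29 colon and A549 lung adenocarcinoma cells. The value is the compound concentration that cut colony number to 50% of control.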

SK-MEL-5 = assay: Growth inhibitory activity was determined against SK-MEL-5 cancer cell line of melanoma; type: functional, Homo sapiens
Summary of the method: (§2)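 NCI 60 human tumour cell line screen run at the National Cancer Institute. Cell growth and viability read with the protein stain sulforhodamine B, which binds basic amino acids of cells left attached after washing. […] MG MID is the mean GI50 calculated over all panels.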

A549 [2] = assay: Growth inhibitory activity was determined against A549/ATCC cancer cell line of non-small cell lung cancer; type: functional, Homo sapiens; summary of the method: as §2
LOX IMVI = assay: Growth inhibitory activity was determined against LOX IMVI cancer cell line of melanoma; type: functional, Homo sapiens; summary of the method: as §2
786-0 [3] = assay: Inhibition of Renal cancer in 786-0 cancer cell lines; type: functional; conditions: Homo sapiens
SF-539 = assay: Growth inhibitory activity was determined against SF-539 cancer cell line of CNS cancer; type: functional; conditions: Homo sapiens; summary of the method: as §2
UO-31 [4] = assay: Inhibition of Renal cancer in UO-31 cancer cell lines; type: functional; conditions: Homo sapiens
NCI/ADR-RES [5] = assay: Inhibition of Breast cancer in NCI/ADR-RES cancer cell lines; type: functional; conditions: Homo sapiens
NCI-H23 = assay: Growth inhibitory activity was determined against NCI-H23 cancer cell line of non-small cell lung cancer; type: functional, Homo sapiens; summary of the method: as §2
[6] = molecular target: Receptor-type tyrosine-protein phosphatase C, CD45 (Homo sapiens) (UniProt P08575); assay: Inhibitory activity tested against human CD45 receptor-type tyrosine-protein phosphatase C
SF-268 = assay: Growth inhibitory activity was determined against SF-268 cancer cell line of CNS cancer; type: functional; conditions: Homo sapiens; summary of the method: as §2
U-251 = assay: Growth inhibitory activity was determined against U-251 cancer cell line of CNS cancer; type: functional; conditions: Homo sapiens; summary of the method: as §2
PC-3 [7] = assay: Inhibition of Prostate cancer in PC-3 cancer cell lines; type: functional; conditions: Homo sapiens
COLO 205 = assay: Growth inhibitory activity was determined against COLO 205 cancer cell line colon cancer; type: functional, Homo sapiens; summary of the method: as §2
[8] = molecular target: T1, M-phase inducer phosphatase 1 (Homo sapiens) (UniProt P30304); assay: (§3) Inhibitory activity tested against cell division cycle 25A (assay using fluorescein diphosphate (FDP) as substrate)
T1 sequence (whole entry): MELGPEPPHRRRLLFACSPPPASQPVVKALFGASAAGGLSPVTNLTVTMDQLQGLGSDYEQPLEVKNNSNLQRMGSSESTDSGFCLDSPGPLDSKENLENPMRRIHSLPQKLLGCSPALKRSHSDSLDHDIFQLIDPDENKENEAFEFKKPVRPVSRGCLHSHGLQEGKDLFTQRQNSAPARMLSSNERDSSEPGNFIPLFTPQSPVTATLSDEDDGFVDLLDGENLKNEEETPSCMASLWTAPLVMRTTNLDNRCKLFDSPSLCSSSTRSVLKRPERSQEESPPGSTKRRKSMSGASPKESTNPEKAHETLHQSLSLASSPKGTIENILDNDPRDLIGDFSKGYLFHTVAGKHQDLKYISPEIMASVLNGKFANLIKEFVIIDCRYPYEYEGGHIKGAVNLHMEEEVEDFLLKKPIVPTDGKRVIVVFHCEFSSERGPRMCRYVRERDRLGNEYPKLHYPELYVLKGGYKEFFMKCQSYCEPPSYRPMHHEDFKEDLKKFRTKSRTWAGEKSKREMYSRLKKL
Summary of the method: (§4)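 Recombinant human GST-Cdc25A fusion protein, each batch calibrated so that FDP was dephosphorylated linearly over 20 min. Fluorescein diphosphate was the substrate. Reactions ran 15 min at 25 °C in the dark and were stopped with sodium orthovanadate. Fluorescein monophosphate was read at 485 nm excitation and 530 nm emission. IC50 came from at least two independent runs, each in triplicate.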

NCI-H522 = assay: Growth inhibitory activity was determined against NCI-H522 cancer cell line of non-small cell lung cancer; type: functional; conditions: Homo sapiens; summary of the method: as §2
HCC 2998 = assay: Growth inhibitory activity was determined against HCC2998 cancer cell line colon cancer; type: functional, Homo sapiens; summary of the method: as §2
BT-549 (Homo sapiens) [9] = assay: Inhibition of Breast cancer in BT-549 cancer cell lines
[10] = molecular target: T1, M-phase inducer phosphatase 1 (Homo sapiens); assay: (§5) Inhibitory activity tested against cell division cycle 25A (assay using p-nitro phenyl phosphate (pNPP) as substrate)
OVCAR-3 [11] = assay: Inhibition of Ovarian cancer in OVCAR-3 cancer cell lines; type: functional; conditions: Homo sapiens
T47D [12] = assay: Inhibition of Breast cancer in T-47D cancer cell lines; type: functional; conditions: Homo sapiens
SN12C [13] = assay: Inhibition of Renal cancer in SN12C cancer cell lines; type: functional; conditions: Homo sapiens
OVCAR-8 [14] = assay: Inhibition of Ovarian cancer in OVCAR-8 cancer cell lines; type: functional; conditions: Homo sapiens
SN12C [15] = assay: Growth inhibitory activity was determined against SN12C cancer cell line of renal cancer; type: functional; conditions: Homo sapiens; summary of the method: as §2
UO-31 [16] = assay: Growth inhibitory activity was determined against UO-31 cancer cell line of renal cancer; type: functional; conditions: Homo sapiens; summary of the method: as §2
T47D [17] = assay: Growth inhibitory activity was determined against T-47D cancer cell line of Breast cancer; type: functional, Homo sapiens; summary of the method: as §2
786-0 [18] = assay: Growth inhibitory activity was determined against 786-0 cancer cell line of renal cancer; type: functional; conditions: Homo sapiens; summary of the method: as §2
A549 [19] = assay: Inhibitory activity against A549 human adenocarcinoma; type: functional, cell-based; summary of the method: as §1
[20] = molecular target: T2, M-phase inducer phosphatase 1 (Homo sapiens, UniProt P30304); assay: as §3
T2 sequence (P30304 whole entry): T1 sequence (whole entry)
Summary of the method: as §4, with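 “orthovanadate.” for “orthovanadate. Fluorescein monophosphate was read at 485 nm excitation and 530 nm emission.”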

PC-3 [21] = assay: Growth inhibitory activity was determined against PC-3 cancer cell line of Prostate cancer; type: functional; conditions: Homo sapiens; summary of the method: as §2
BT-549 (Homo sapiens) [22] = assay: Growth inhibitory activity was determined against BT-549 cancer cell line of Breast cancer
OVCAR-3 [23] = assay: Growth inhibitory activity was determined against OVCAR-3 cancer cell line of Ovarian cancer; type: functional; conditions: Homo sapiens; summary of the method: as §2
[24] = molecular target: T2, M-phase inducer phosphatase 1; assay: as §5
OVCAR-8 [25] = assay: Growth inhibitory activity was determined against OVCAR-8 cancer cell line of Ovarian cancer; type: functional; conditions: Homo sapiens; summary of the method: as §2
NCI/ADR-RES [26] = assay: Growth inhibitory activity was determined against NCI/ADR-RES cancer cell line of Breast cancer; type: functional, Homo sapiens; summary of the method: as §2
HT-29 [27] = assay: Growth inhibitory activity was determined against HT-29 cancer cell line colon cancer; type: functional, Homo sapiens; summary of the method: as §2
[28] = molecular target: T3, Receptor-type tyrosine-protein phosphatase C (Homo sapiens, UniProt P08575); assay: Inhibitory activity tested against Human CD45 Phosphatase (assay using p-nitrophenyl phosphate (pNPP) as substrate)
T3 sequence (P08575 whole entry): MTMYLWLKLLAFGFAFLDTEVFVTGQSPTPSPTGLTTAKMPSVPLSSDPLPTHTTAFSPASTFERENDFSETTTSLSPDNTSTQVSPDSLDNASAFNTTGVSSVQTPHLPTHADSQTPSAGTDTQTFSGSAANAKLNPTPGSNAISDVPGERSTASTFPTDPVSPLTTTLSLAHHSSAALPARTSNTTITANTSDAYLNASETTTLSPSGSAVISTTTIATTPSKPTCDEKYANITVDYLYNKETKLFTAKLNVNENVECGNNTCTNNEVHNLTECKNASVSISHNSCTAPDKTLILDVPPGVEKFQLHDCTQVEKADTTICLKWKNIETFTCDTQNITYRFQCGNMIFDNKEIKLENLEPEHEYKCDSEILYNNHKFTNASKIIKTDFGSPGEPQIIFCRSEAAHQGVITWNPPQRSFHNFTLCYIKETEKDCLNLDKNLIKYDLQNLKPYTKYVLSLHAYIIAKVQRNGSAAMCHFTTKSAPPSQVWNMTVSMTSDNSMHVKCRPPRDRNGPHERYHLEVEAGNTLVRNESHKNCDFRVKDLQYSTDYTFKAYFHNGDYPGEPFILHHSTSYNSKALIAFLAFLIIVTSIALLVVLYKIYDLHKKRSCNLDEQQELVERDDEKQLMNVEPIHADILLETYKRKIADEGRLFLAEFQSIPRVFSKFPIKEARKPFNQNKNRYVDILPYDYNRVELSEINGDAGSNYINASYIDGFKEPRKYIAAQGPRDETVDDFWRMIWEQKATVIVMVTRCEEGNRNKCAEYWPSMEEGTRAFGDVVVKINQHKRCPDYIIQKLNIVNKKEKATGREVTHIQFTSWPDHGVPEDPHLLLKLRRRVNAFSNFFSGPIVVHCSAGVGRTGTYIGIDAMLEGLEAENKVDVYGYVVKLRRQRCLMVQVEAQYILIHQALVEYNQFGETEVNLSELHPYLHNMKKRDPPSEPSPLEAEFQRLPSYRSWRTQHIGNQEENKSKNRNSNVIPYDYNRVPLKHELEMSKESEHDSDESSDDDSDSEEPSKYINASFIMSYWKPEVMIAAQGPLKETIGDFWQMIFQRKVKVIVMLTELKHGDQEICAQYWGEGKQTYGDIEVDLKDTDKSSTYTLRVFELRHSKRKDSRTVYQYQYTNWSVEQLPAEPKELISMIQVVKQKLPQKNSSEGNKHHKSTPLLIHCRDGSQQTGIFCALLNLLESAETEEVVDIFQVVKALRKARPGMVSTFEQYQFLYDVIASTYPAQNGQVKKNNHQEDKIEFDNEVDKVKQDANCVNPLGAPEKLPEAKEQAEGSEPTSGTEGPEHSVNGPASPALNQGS

PC-3 [29] = assay: Growth inhibitory activity PC-3 cancer cell line of Prostate cancer; type: functional; conditions: Homo sapiens; summary of the method: as §2
[30] = molecular target: Receptor-type tyrosine-protein phosphatase C, CD45 (Homo sapiens) (UniProt P08575); assay: Inhibitory activity tested against human CD45 (receptor-type tyrosine-protein phosphatase C)

Compound	GI50 (SK-MEL-5; Homo sapiens, SK-MEL-5) [µM]	GI50 (A549 [2]; Homo sapiens, A549) [µM]	GI50 (LOX IMVI; Homo sapiens, LOX IMVI) [µM]	GI50 (SF-539) [µM]	GI50 (NCI-H23; Homo sapiens, NCI-H23) [µM]	GI50 (SF-268) [µM]	GI50 (U-251) [µM]	GI50 (COLO 205; Homo sapiens, COLO 205) [µM]	GI50 (NCI-H522) [µM]	GI50 (SN12C [15]) [µM]	GI50 (UO-31 [16]) [µM]	GI50 (786-0 [18]) [µM]	IC50 [20] [µM]	GI50 (OVCAR-3 [23]) [µM]	GI50 (OVCAR-8 [25]) [µM]	IC50 [28] [µM]	further results
C/C(=C\CCCC#N)[C@H]1CC[C@]2(C)[C@@H]([C@H](C)CCCC(C)C)CC[C@H]2[C@@H]1CC(=O)O	8.83	7.33	5.91	10.5	7.4	16.6	5.53	5.92	17.3								GI50 (HT-29 [1]): 6.49 µM; GI50 (786-0 [3]): 8.69 µM; GI50 (UO-31 [4]): 9.55 µM; GI50 (NCI/ADR-RES [5]): 6.44 µM; IC50 [6]: 13.2 µM; GI50 (PC-3 [7]): 6.34 µM; IC50 [8]: 2.5 µM; GI50 (HCC 2998; Homo sapiens, HCC 2998): 4.31 µM; GI50 (BT-549 (Homo sapiens) [9]): 5.75 µM; IC50 [10]: 9.3 µM; GI50 (OVCAR-3 [11]): 6.77 µM; GI50 (T47D [12]): 8.22 µM; GI50 (SN12C [13]): 7.73 µM; GI50 (OVCAR-8 [14]): 5.53 µM
CC(C)CCCC(C)[C@H]1CC[C@H]2[C@@H]3CC(=O)O[C@](C)(CC/C=C\C#N)[C@H]3CC[C@]12C (some centres not stated)	4.57	15	5.15	> 25	14.8	3.19	9.49	8.49	0.89	5.08	0.39	7.54	29	13.3	8.72	> 100	GI50 (T47D [17]; Homo sapiens, T47D): 8.35 µM; IC50 (A549 [19]): 7.2 µM; GI50 (PC-3 [21]): 9.73 µM; GI50 (BT-549 (Homo sapiens) [22]; Homo sapiens, BT-549): > 25 µM; IC50 [24]: > 100 µM; GI50 (NCI/ADR-RES [26]; Homo sapiens, NCI/ADR-RES): > 25 µM; GI50 (HT-29 [27]; Homo sapiens, HT-29): 4.85 µM
CC(C)CCCC(C)[C@H]1CC[C@H]2[C@H](CC(=O)O)[C@@H](C(C)CCCCC#N)CC[C@]12C (stereo in doubt; 22)				5.01			4.35			6.46	8.74	7.18	1.9	5.19	8.02	8.6	GI50 (T47D [17]): 9.27 µM; GI50 (SK-MEL-5): 7.71 µM; GI50 (A549 [2]): 4.35 µM; GI50 (LOX IMVI): 4.69 µM; GI50 (PC-3 [29]): 6.88 µM; GI50 (NCI-H23): 5.85 µM; GI50 (COLO 205): 5.55 µM; GI50 (HCC 2998): 4.77 µM; IC50 [30]: 8.6 µM; GI50 (BT-549 (Homo sapiens) [22]): 6.2 µM; GI50 (NCI/ADR-RES [26]): 8.2 µM; GI50 (HT-29 [27]): 5.18 µM
